In paper PMC2847506 (Phytochemistry, 2010):

Experiments:
NF-κB p65 (RelA) subunit = NF-κB p65 (RelA) subunit (Homo sapiens, UniProt Q04206); assay: Enzyme-based ELISA NF-κB; assay type: biochemical
[1] = tested on: HT-29 human colon cancer cell line; assay: Cytotoxic activity against the HT-29 cell line; assay type: cell-based; conditions: for Cytotoxicity ED50: HT-29 cells
[2] = Stability in solvents at room temperature; assay type: physicochemical; conditions: kept in CDCl3 or deuteriobenzene at room temperature; [2+2] addition
[3] = Body weight of host mice in the hollow fiber assay; assay type: in vivo; conditions: highest two doses (10 and 5 mg/kg/day), ip, over the course of the study
Outline: (§1)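 Murine hollow fiber model following an NCI procedure, with human cancer cells (HT-29, LNCaP, MCF-7) held in fibers. Test compound given ip at 0.5 to 10 mg/kg per day for four days, in 5% EtOH plus 5% Tween 80 in physiologic saline. Paclitaxel positive control at 2.0 mg/kg per day for four days.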

[4] = tested on: P-388 lymphocytic murine leukemia; conditions: ref Herz et al., 1981; cited from earlier work
HT-29 human cancer cells = assay: In vivo hollow fiber assay, HT-29; set-up: species or system human cells in host mice; conditions: HT29, ip administration, 0.5 to 10 mg per kg per day for four days
Outline: as §1

[5] = tested on: LNCaP (hormone-dependent human prostate cancer); assay: In vivo hollow fiber assay, LNCaP; set-up: species or system human cells in host mice; conditions: ip administration, 0.5 to 10 mg per kg per day for four days
Outline: as §1

[6] = tested on: MCF-7 (human breast cancer); assay: In vivo hollow fiber assay, MCF-7; set-up: species or system human cells in host mice; conditions: MCF-7, ip administration, 0.5 to 10 mg per kg per day for four days
Outline: as §1

Sequence of NF-κB p65 (RelA) subunit (Q04206 whole entry, species assumed): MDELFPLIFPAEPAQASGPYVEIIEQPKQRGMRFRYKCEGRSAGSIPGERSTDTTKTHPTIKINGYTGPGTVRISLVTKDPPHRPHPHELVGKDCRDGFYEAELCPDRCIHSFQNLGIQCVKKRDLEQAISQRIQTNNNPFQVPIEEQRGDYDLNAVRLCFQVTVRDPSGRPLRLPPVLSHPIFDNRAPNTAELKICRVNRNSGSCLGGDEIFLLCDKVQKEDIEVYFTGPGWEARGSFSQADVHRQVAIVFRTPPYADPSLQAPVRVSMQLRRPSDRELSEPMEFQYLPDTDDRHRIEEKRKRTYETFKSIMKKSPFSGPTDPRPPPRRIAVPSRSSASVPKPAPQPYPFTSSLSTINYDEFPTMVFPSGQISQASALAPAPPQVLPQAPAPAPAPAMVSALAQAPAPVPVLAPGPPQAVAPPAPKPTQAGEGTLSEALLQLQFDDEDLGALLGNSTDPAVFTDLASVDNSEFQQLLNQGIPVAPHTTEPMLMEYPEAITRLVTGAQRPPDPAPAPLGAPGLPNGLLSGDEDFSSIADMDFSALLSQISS

Substance | NF-κB Inhibition ED50 (NF-κB p65 (RelA) subunit) [µM] | Cytotoxicity ED50 [1] [µM] | change of potency of the inhibitory effect on HT-29 cells relative to compound 3 ([1]; tiglate instead of methacrylate on C-8) | stability in solvents [2] | body weight loss [3] | in vivo antitumor activity [4] | inhibition of proliferation in hollow fibers (HT-29 human cancer cells) | inhibition of proliferation in hollow fibers [5] | inhibition of proliferation in hollow fibers [6]
2-epi-glaucolide E [Compound 5] | > 10 | 9.4 | – | – | – | – | – | – | –
2α,13-diacetoxy-4α-hydroxy-8α-methacryloyloxybourbonen-12,6α-olide [Compound 6] | 2.8 | – | – | – | – | – | – | – | –
8-desacyl-13-acetoxyrolandrolide-8-O-tiglate [Compound 4] | – | 1.5 | decreased around ten times | – | – | – | – | – | –
13-acetoxyrolandrolide [Compound 3] | 7.1 | 0.16 | – | partially transformed to compound 6 | up to 20% | weak | no inhibition of proliferation was observed | no inhibition of proliferation was observed | no inhibition of proliferation was observed
